Experimental data from ChEMBL document CHEMBL1146542, “Cytotoxic flavone analogues of vitexicarpin, a constituent of the leaves of Vitex negundo” (J Nat Prod, 2003).
In brackets after ≈: the same amount, converted by molar mass. Activity calls are given as the source filed them. The rule behind the calls is not given here.

Key:
Col2 = test: Cytotoxicity against human Col2 cells; assay type: functional; conditions: read-out: ED50 (the source's name)
[1] = Cytotoxicity against HUVEC; assay type: cell-based; conditions: human, read-out: ED50 (the source's name)
KB [2] = test: Cytotoxicity against human KB cells; assay type: functional; conditions: read-out: ED50 (the source's name)
LNCaP [3] = test: Cytotoxicity against human LNCAP cells; assay type: functional; conditions: read-out: ED50 (the source's name)
[4] = Cytotoxicity against human telomerase reverse transcriptase expressing RPE1 cells; assay type: cell-based, TERT-RPE1; conditions: read-out: ED50 (the source's name)
Lu1 [5] = test: Cytotoxicity against human Lu1 cells; assay type: functional; conditions: read-out: ED50 (the source's name)
P388 = test: In vivo growth inhibition of mouse P388 cells at 135 mg/kg, ip relative to control; assay type: functional; conditions: route intraperitoneal
Summary of the method: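 Mouse P-388 leukemia model run under a standard protocol. Compound given intraperitoneally at 135 mg/kg/injection, and activity was expressed as T/C value (%).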

LNCaP [6] = test: Inhibition of human LNCAP cells propagated in hollow fibers via intraperitoneal site of NCr nu/nu mouse at 10 to 40 mg/kg, ip once daily after 7 days of implantation relative to control; assay type: functional; conditions: dose mg/kg 10-40
Summary of the method: (§1)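 Hollow fiber assay in mice with KB, LNCaP and Lu1 cells, with fibers placed at intraperitoneal and subcutaneous sites. Compound given ip at 10, 20 and 40 mg/kg. Read-out was percent growth inhibition of the cells at each site versus control, and body weight of the mice was monitored.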

Lu1 [7] = test: Inhibition of human Lu1 cells propagated in hollow fibers via subcutaneous site of NCr nu/nu mouse at 10 to 40 mg/kg, ip once daily after 7 days of implantation relative to control; assay type: functional; conditions: dose mg/kg 10-40; summary of the method: as §1
KB [8] = test: Inhibition of human KB cells propagated in hollow fibers via subcutaneous site of NCr nu/nu mouse at 10 to 40 mg/kg, ip once daily after 7 days of implantation relative to control; assay type: functional; conditions: dose mg/kg 10-40; summary of the method: as §1
LNCaP [9] = test: Inhibition of human LNCAP cells propagated in hollow fibers via subcutaneous site of NCr nu/nu mouse at 10 to 40 mg/kg, ip once daily after 7 days of implantation relative to control; assay type: functional; conditions: dose mg/kg 10-40; summary of the method: as §1
Lu1 [10] = test: Inhibition of human Lu1 cells propagated in hollow fibers via intraperitoneal site of NCr nu/nu mouse at 10 to 40 mg/kg, ip once daily after 7 days of implantation relative to control; assay type: functional, organism-based; summary of the method: as §1

Compound	EC50 (Col2) [µg/mL]	CC50 [1] [µg/mL]	EC50 (KB [2]) [µg/mL]	EC50 (LNCaP [3]) [µg/mL]	CC50 [4] [µg/mL]	EC50 (Lu1 [5]) [µg/mL]	T/C (P388) [%]	inhibition (INH) (LNCaP [6]) [%]	inhibition (INH) (Lu1 [7]) [%]	inhibition (INH) (KB [8]) [%]	inhibition (INH) (LNCaP [9]) [%]	Activity (Lu1 [10])
COc1ccc(-c2oc3cc(OC)c(OC)c(OC)c3c(=O)c2OC)cc1OC [HEXAMETHOXYFLAVONE]	> 20	> 20	> 20	> 20	> 20	> 20	–	–	–	–	–	–
COc1ccc(-c2oc3cc(OC)c(OC)c(OC(=O)c4ccccc4)c3c(=O)c2OC)cc1OC(=O)c1ccccc1	> 20	> 20	> 20	> 20	4.3 (≈ 7.38 µM)	6.5 (≈ 11.2 µM)	–	–	–	–	–	–
CCCCCC(=O)Oc1cc(-c2oc3cc(OC)c(OC)c(OC(=O)CCCCC)c3c(=O)c2OC)ccc1OC	> 20	11.1 (≈ 19.5 µM)	0.5 (≈ 0.876 µM)	0.5 (≈ 0.876 µM)	0.4 (≈ 0.701 µM)	0.7 (≈ 1.23 µM)	100	0	0	0	0	inactive
COc1ccc(-c2oc3cc(OC)c(OC)c(OC(C)=O)c3c(=O)c2OC)cc1OC(C)=O	15.9 (≈ 34.7 µM)	0.1 (≈ 0.218 µM)	0.2 (≈ 0.436 µM)	0.1 (≈ 0.218 µM)	0.4 (≈ 0.873 µM)	0.7 (≈ 1.53 µM)	–	–	–	–	–	–
COc1ccc(-c2oc3cc(OC)c(OC)c(O)c3c(=O)c2OC)cc1O [CASTICIN]	12.7 (≈ 33.9 µM)	0.6 (≈ 1.6 µM)	0.2 (≈ 0.534 µM)	0.5 (≈ 1.34 µM)	0.2 (≈ 0.534 µM)	0.8 (≈ 2.14 µM)	–	–	–	–	–	–
COc1ccc(-c2oc3cc(OC)c(OC)c(O)c3c(=O)c2OC)cc1OC(=O)c1ccccc1	> 20	20 (≈ 41.8 µM)	> 20	> 20	3.6 (≈ 7.52 µM)	16.5 (≈ 34.5 µM)	–	–	–	–	–	–
CCC(=O)Oc1cc(-c2oc3cc(OC)c(OC)c(OC(=O)CC)c3c(=O)c2OC)ccc1OC	> 20	6.5 (≈ 13.4 µM)	0.6 (≈ 1.23 µM)	0.4 (≈ 0.822 µM)	0.5 (≈ 1.03 µM)	1 (≈ 2.06 µM)	–	–	–	–	–	–
C=CCCC(=O)Oc1cc(-c2oc3cc(OC)c(OC)c(OC(=O)CCC=C)c3c(=O)c2OC)ccc1OC	15 (≈ 27.9 µM)	5.5 (≈ 10.2 µM)	0.6 (≈ 1.11 µM)	0.7 (≈ 1.3 µM)	0.6 (≈ 1.11 µM)	1.4 (≈ 2.6 µM)	–	–	–	–	–	–
CCCC(=O)Oc1cc(-c2oc3cc(OC)c(OC)c(OC(=O)CCC)c3c(=O)c2OC)ccc1OC	11.7 (≈ 22.7 µM)	> 20	0.5 (≈ 0.972 µM)	0.8 (≈ 1.55 µM)	0.6 (≈ 1.17 µM)	1.7 (≈ 3.3 µM)	–	–	–	–	–	–
